{
  "source": "ChEMBL document CHEMBL1287652",
  "about": "“QSAR modeling, synthesis and bioassay of diverse leukemia RPMI-8226 cell line active agents” (2010)",
  "type_in_all_cases": "functional",
  "key": {"SF-539": {"test_system": "SF-539", "experiment": "Antitumor activity against human SF539 cells after 48 hrs by sulforhodamine B assay", "settings": "SF-539, 48 h", "method_in_brief": "(§1)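 Cells were cultured in RPMI-1640 (5% FBS, 2 mM L-glutamine), pre-incubated for 24 h with time-zero plates TCA-fixed, then exposed for 48 h to five serial dilutions. The SRB read-out at 515 nm used time-zero, control and test absorbances. GI50 solves [(Ti−Tz)/(C−Tz)]×100 = 50 (net protein increase). TGI is the concentration giving 100% growth inhibition.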"}, "HOP-92": {"test_system": "HOP-92", "experiment": "Antitumor activity against human HOP92 cells after 48 hrs by sulforhodamine B assay", "settings": "HOP-92, 48 h", "method_in_brief": "(§2)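 Cells were grown in RPMI-1640 with 5% FBS and 2 mM L-glutamine, plated at 5000–40,000 cells/well, and preincubated for 24 h. A time-zero plate was TCA-fixed. Compounds were added from DMSO stock at five concentrations for 48 h at 37 °C. Cells were fixed with TCA (adherent 10%, suspension 16%) and stained with SRB, and A515 was read. GI50 and TGI were calculated from Tz, control and test absorbances.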"}, "OVCAR-8": {"test_system": "OVCAR-8", "experiment": "Antitumor activity against human OVCAR8 cells after 48 hrs by sulforhodamine B assay", "settings": "OVCAR-8, 48 h", "method_in_brief": "as §1"}, "MOLT-4": {"test_system": "MOLT-4", "experiment": "Antitumor activity against human MOLT4 cells after 48 hrs by sulforhodamine B assay", "settings": "MOLT-4, 48 h", "method_in_brief": "as §1"}, "OVCAR-3": {"test_system": "OVCAR-3", "experiment": "Antitumor activity against human OVCAR-3 cells after 48 hrs by sulforhodamine B assay", "settings": "OVCAR-3, 48 h", "method_in_brief": "as §1"}, "U-251": {"test_system": "U-251", "experiment": "Antitumor activity against human U251 cells after 48 hrs by sulforhodamine B assay", "settings": "U-251, 48 h", "method_in_brief": "(§3)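 Cells grown in RPMI-1640 with 5% FBS and 2 mM glutamine, plated and preincubated 24 h; time-zero plates TCA-fixed. Five-level serial dilutions added, 48 h at 37 °C. TCA fixation, SRB staining, absorbance 515 nm. GI50 derived from [(Ti−Tz)/(C−Tz)]×100 = 50; TGI is concentration giving 100% growth inhibition.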"}, "NCI-H322M": {"test_system": "NCI-H322M", "experiment": "Antitumor activity against human NCI-H322M cells after 48 hrs by sulforhodamine B assay", "method_in_brief": "as §1"}, "M14": {"test_system": "M14", "experiment": "Antitumor activity against human M14 cells after 48 hrs by sulforhodamine B assay", "settings": "M14, 48 h", "method_in_brief": "as §2"}, "Malme-3M": {"test_system": "Malme-3M", "experiment": "Antitumor activity against human MALME-3M cells after 48 hrs by sulforhodamine B assay", "method_in_brief": "as §2"}, "HCT-15": {"test_system": "HCT-15", "experiment": "Antitumor activity against human HCT15 cells after 48 hrs by sulforhodamine B assay", "settings": "HCT-15, 48 h", "method_in_brief": "as §2"}, "[1]": {"experiment": "Antitumor activity against human Hs 578T cells after 48 hrs by sulforhodamine B assay", "method_in_brief": "as §2"}, "SF-295": {"test_system": "SF-295", "experiment": "Antitumor activity against human SF295 cells after 48 hrs by sulforhodamine B assay", "settings": "SF-295, 48 h", "method_in_brief": "as §1"}, "NCI-H522": {"test_system": "NCI-H522", "experiment": "Antitumor activity against human NCI-H522 cells after 48 hrs by sulforhodamine B assay", "settings": "NCI-H522, 48 h", "method_in_brief": "as §1"}, "MDA-MB-435": {"test_system": "MDA-MB-435", "experiment": "Antitumor activity against human MDA-MB-435 cells after 48 hrs by sulforhodamine B assay", "settings": "MDA-MB-435, 48 h", "method_in_brief": "as §2"}, "TK-10": {"test_system": "TK-10", "experiment": "Antitumor activity against human TK10 cells after 48 hrs by sulforhodamine B assay", "settings": "TK-10, 48 h", "method_in_brief": "as §3"}, "SK-MEL-28": {"test_system": "SK-MEL-28", "experiment": "Antitumor activity against human SK-MEL-28 cells after 48 hrs by sulforhodamine B assay", "settings": "SK-MEL-28, 48 h", "method_in_brief": "as §1"}, "NCI-H23": {"test_system": "NCI-H23", "experiment": "Antitumor activity against human NCI-H23 cells after 48 hrs by sulforhodamine B assay", "settings": "NCI-H23, 48 h", "method_in_brief": "as §1"}, "SR": {"test_system": "SR", "experiment": "Antitumor activity against human SR cells after 48 hrs by sulforhodamine B assay", "method_in_brief": "as §1"}, "UO-31": {"test_system": "UO-31", "experiment": "Antitumor activity against human UO31 cells after 48 hrs by sulforhodamine B assay", "settings": "UO-31, 48 h", "method_in_brief": "as §3"}, "SNB-19": {"test_system": "SNB-19", "experiment": "Antitumor activity against human SNB19 cells after 48 hrs by sulforhodamine B assay", "settings": "SNB-19, 48 h", "method_in_brief": "as §1"}, "LOX IMVI": {"test_system": "LOX IMVI", "experiment": "Antitumor activity against human LOXIMVI cells after 48 hrs by sulforhodamine B assay", "method_in_brief": "as §2"}, "SNB-75": {"test_system": "SNB-75", "experiment": "Antitumor activity against human SNB75 cells after 48 hrs by sulforhodamine B assay", "settings": "SNB-75, 48 h", "method_in_brief": "as §1"}, "SK-MEL-2": {"test_system": "SK-MEL-2", "experiment": "Antitumor activity against human SK-MEL-2 cells after 48 hrs by sulforhodamine B assay", "settings": "SK-MEL-2, 48 h", "method_in_brief": "as §1"}, "RXF 393": {"test_system": "RXF 393", "experiment": "Antitumor activity against human RXF393 cells after 48 hrs by sulforhodamine B assay", "settings": "RXF 393, 48 h", "method_in_brief": "as §1"}, "T47D": {"test_system": "T47D", "experiment": "Antitumor activity against human T47D cells after 48 hrs by sulforhodamine B assay", "method_in_brief": "as §3"}, "A549": {"test_system": "A549", "experiment": "Antitumor activity against human A549 cells after 48 hrs by sulforhodamine B assay", "settings": "A549, 48 h", "method_in_brief": "as §2"}, "UACC-62": {"test_system": "UACC-62", "experiment": "Antitumor activity against human UACC62 cells after 48 hrs by sulforhodamine B assay", "settings": "UACC-62, 48 h", "method_in_brief": "as §3"}, "IGROV-1": {"test_system": "IGROV-1", "experiment": "Antitumor activity against human IGROV1 cells after 48 hrs by sulforhodamine B assay", "settings": "IGROV-1, 48 h", "method_in_brief": "as §2"}},
  "data": [
    {"compound": "COc1ccc(NC(=O)Nc2ccccc2OCCCOc2ccccc2NC(=O)Nc2ccc(OC)cc2)cc1", "values": [
      {"measurement": "GI50", "setting": "SF-539", "result": 3.4, "unit": "µM"},
      {"measurement": "TGI", "setting": "SF-539", "result": "> 100", "unit": "µM"},
      {"measurement": "GI50", "setting": "HOP-92", "result": 2.7, "unit": "µM"},
      {"measurement": "TGI", "setting": "HOP-92", "result": 8.6, "unit": "µM"},
      {"measurement": "GI50", "setting": "OVCAR-8", "result": 8.9, "unit": "µM"},
      {"measurement": "TGI", "setting": "OVCAR-8", "result": "> 100", "unit": "µM"},
      {"measurement": "GI50", "setting": "MOLT-4", "result": 17.7, "unit": "µM"},
      {"measurement": "TGI", "setting": "MOLT-4", "result": 36.6, "unit": "µM"},
      {"measurement": "GI50", "setting": "OVCAR-3", "result": "> 100", "unit": "µM"},
      {"measurement": "TGI", "setting": "OVCAR-3", "result": "> 100", "unit": "µM"},
      {"measurement": "GI50", "setting": "U-251", "result": 3.7, "unit": "µM"},
      {"measurement": "TGI", "setting": "U-251", "result": 28.8, "unit": "µM"},
      {"measurement": "GI50", "setting": "NCI-H322M", "result": "> 100", "unit": "µM"},
      {"measurement": "TGI", "setting": "NCI-H322M", "result": "> 100", "unit": "µM"},
      {"measurement": "GI50", "setting": "M14", "result": 45.7, "unit": "µM"},
      {"measurement": "TGI", "setting": "M14", "result": "> 100", "unit": "µM"},
      {"measurement": "GI50", "setting": "Malme-3M", "result": 0.3, "unit": "µM"},
      {"measurement": "TGI", "setting": "Malme-3M", "result": 5.3, "unit": "µM"},
      {"measurement": "GI50", "setting": "HCT-15", "result": "> 100", "unit": "µM"},
      {"measurement": "TGI", "setting": "HCT-15", "result": "> 100", "unit": "µM"},
      {"measurement": "GI50", "setting": "[1]", "result": "> 100", "unit": "µM"},
      {"measurement": "TGI", "setting": "[1]", "result": "> 100", "unit": "µM"},
      {"measurement": "GI50", "setting": "SF-295", "result": 29.9, "unit": "µM"},
      {"measurement": "TGI", "setting": "SF-295", "result": "> 100", "unit": "µM"},
      {"measurement": "GI50", "setting": "NCI-H522", "result": "> 100", "unit": "µM"},
      {"measurement": "TGI", "setting": "NCI-H522", "result": "> 100", "unit": "µM"},
      {"measurement": "GI50", "setting": "MDA-MB-435", "result": "> 100", "unit": "µM"},
      {"measurement": "TGI", "setting": "MDA-MB-435", "result": "> 100", "unit": "µM"},
      {"measurement": "GI50", "setting": "TK-10", "result": 4, "unit": "µM"},
      {"measurement": "TGI", "setting": "TK-10", "result": 49.7, "unit": "µM"},
      {"measurement": "GI50", "setting": "SK-MEL-28", "result": "> 100", "unit": "µM"},
      {"measurement": "TGI", "setting": "SK-MEL-28", "result": "> 100", "unit": "µM"},
      {"measurement": "GI50", "setting": "NCI-H23", "result": 12.4, "unit": "µM"},
      {"measurement": "TGI", "setting": "NCI-H23", "result": "> 100", "unit": "µM"},
      {"measurement": "GI50", "setting": "SR", "result": 0.2, "unit": "µM"},
      {"measurement": "TGI", "setting": "SR", "result": 4, "unit": "µM"},
      {"measurement": "GI50", "setting": "UO-31", "result": "> 100", "unit": "µM"},
      {"measurement": "TGI", "setting": "UO-31", "result": "> 100", "unit": "µM"},
      {"measurement": "GI50", "setting": "SNB-19", "result": 4.3, "unit": "µM"},
      {"measurement": "TGI", "setting": "SNB-19", "result": 26.1, "unit": "µM"},
      {"measurement": "GI50", "setting": "LOX IMVI", "result": "> 100", "unit": "µM"},
      {"measurement": "TGI", "setting": "LOX IMVI", "result": "> 100", "unit": "µM"},
      {"measurement": "GI50", "setting": "SNB-75", "result": 1.5, "unit": "µM"},
      {"measurement": "TGI", "setting": "SNB-75", "result": 5.3, "unit": "µM"},
      {"measurement": "GI50", "setting": "SK-MEL-2", "result": "> 100", "unit": "µM"},
      {"measurement": "TGI", "setting": "SK-MEL-2", "result": "> 100", "unit": "µM"},
      {"measurement": "TGI", "setting": "RXF 393", "result": "> 100", "unit": "µM"},
      {"measurement": "GI50", "setting": "T47D", "result": "> 100", "unit": "µM"},
      {"measurement": "TGI", "setting": "T47D", "result": "> 100", "unit": "µM"},
      {"measurement": "GI50", "setting": "A549", "result": "> 100", "unit": "µM"},
      {"measurement": "TGI", "setting": "A549", "result": "> 100", "unit": "µM"},
      {"measurement": "GI50", "setting": "UACC-62", "result": "> 100", "unit": "µM"},
      {"measurement": "TGI", "setting": "UACC-62", "result": "> 100", "unit": "µM"},
      {"measurement": "GI50", "setting": "IGROV-1", "result": "> 100", "unit": "µM"},
      {"measurement": "TGI", "setting": "IGROV-1", "result": "> 100", "unit": "µM"}
    ]}
  ]
}
